Assay results from ChEMBL document CHEMBL2158002, “Small-molecular inhibitors of Ca²⁺-induced mitochondrial permeability transition (MPT) derived from muscle relaxant dantrolene” (2012).

These compounds were tested on HL-60 (assay: Inhibition of Ca2+-induced mitochondrial permeability transition in human HL60 cells at 50 uM after 40 mins relative to control). Conditions: HL-60, 40 min.
Format: functional
Procedure, shortened: (§1)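 Mitochondria were isolated from human leukaemia HL-60 cells, which were grown in RPMI1640 with 5% heat-inactivated FBS and penicillin/streptomycin at 37 °C under 5% CO2. Swelling was then triggered with 250 µM CaCl2 (final) and followed as the change in OD540 at 30 °C. Inhibition % at 40 min was scaled between no-CaCl2 (100%) and CaCl2-only (0%) controls.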

Point of comparison: `O=C(NN1CC(=O)N(Cc2cccnc2)C1=O)c1ccc(-c2cc(Cl)cc(Cl)c2)o1`, inhibition at 50 µM 71%. Against it:
- Nc1cccc(CN2C(=O)CN(NC(=O)c3ccc(-c4cc(Cl)cc(Cl)c4)o3)C2=O)c1 — lower, 48%
- Nc1cccc(CN2C(=O)CN(NC(=O)c3ccc(-c4ccc(Cl)cc4)o3)C2=O)c1 — lower, 20%
- Nc1cccc(CN2C(=O)CN(NC(=O)c3ccc(-c4cccc(Br)c4)o3)C2=O)c1 — lower, 11%
- Nc1cccc(CN2C(=O)CN(NC(=O)c3ccc(-c4ccccc4)o3)C2=O)c1 — lower, 19%
- Nc1ccc(CN2C(=O)CN(NC(=O)c3ccc(-c4cc(Cl)cc(Cl)c4)o3)C2=O)cc1 — lower, 46%
- O=C(NN1CC(=O)N(Cc2ccncc2)C1=O)c1ccc(-c2cc(Cl)cc(Cl)c2)o1 — lower, 8.7%

Each compound was assayed on HL-60 (assay: Inhibition of Ca2+-induced mitochondrial permeability transition in human HL60 cells at 25 uM after 40 mins relative to control). Conditions: HL-60, 40 min.
Format: functional
Procedure, shortened: as §1

Point of comparison: `O=C1CN(/N=C/c2ccc(-c3ccc([N+](=O)[O-])cc3)o2)C(=O)N1` [DANTROLENE SODIUM], inhibition at 25 µM 13%. Against it:
- Nc1cccc(CN2C(=O)CN(NC(=O)c3ccc(-c4cc(Cl)cc(Cl)c4)o3)C2=O)c1 — higher, 35%
- Nc1cccc(CN2C(=O)CN(NC(=O)c3ccc(-c4cccc(C(F)(F)F)c4)o3)C2=O)c1 — lower, 6.5%
- CN1C(=O)CN(/N=C/c2ccc(-c3cccc(Cl)c3)o2)C1=O — lower, 6%
- CN1C(=O)CN(/N=C/c2ccc(-c3cc(Cl)cc(Cl)c3)o2)C1=O — higher, 23%
- CN1C(=O)CN(NC(=O)c2ccc(-c3cccc(Cl)c3)o2)C1=O — lower, 2%
- CN1C(=O)CN(NC(=O)c2ccc(-c3cc(Cl)cc(Cl)c3)o2)C1=O — lower, 8.5%
- Nc1cccc(CN2C(=O)CN(/N=C/c3ccc(-c4cccc(Cl)c4)o3)C2=O)c1 — higher, 14%
- Nc1cccc(CN2C(=O)CN(/N=C/c3ccc(-c4cc(Cl)cc(Cl)c4)o3)C2=O)c1 — higher, 14%
- Nc1cccc(CN2C(=O)CN(NC(=O)c3ccc(-c4cccc(Cl)c4)o3)C2=O)c1 — higher, 16%
